From PubChem BioAssay AID493091 (Sanford-Burnham Center for Chemical Genomics, 2011)
Screen size: about 340,000 compounds; about 3,000 (0.88%) were called active.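 The calls were made as follows: active = inhibition above about 50% at 20 µM (limit read from the data); inactive = the rest.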 Shown is part of a subset that was picked to be rich in actives.

target: Carboxy-terminal domain RNA polymerase II polypeptide A small phosphatase 1 (Homo sapiens) (UniProt Q9GZU7); test: inhibition of human SCP1 dephosphorylation activity – biochemical, colorimetric, uHTS, primary screen (AID 493091); conditions: Recombinant Scp1, phosphopeptide, malachite green phosphate absorbance; at 20 µM; hits give high values;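 also: plate controls were DMSO wells with enzyme for no effect and wells lacking enzyme for full effect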
Sequence (Q9GZU7 76-261 limits assumed): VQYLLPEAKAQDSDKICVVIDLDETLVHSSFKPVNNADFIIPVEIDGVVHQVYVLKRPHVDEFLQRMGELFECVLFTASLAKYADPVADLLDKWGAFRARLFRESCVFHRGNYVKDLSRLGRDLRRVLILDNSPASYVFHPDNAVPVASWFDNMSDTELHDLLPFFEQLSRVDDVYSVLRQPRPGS
In short: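 Test system: SCP-1 catalytic domain; Buffer or medium: Acidic Tris acetate buffer with magnesium and detergent; Also added: Phosphorylated 17-residue peptide substrate; Compound: single 20 µM dose, 1% DMSO; Schedule: enzyme reaction 45 min at room temperature, colour 5 min, stabilisation 30 min; Signal: Phosphate-binding colour reagent, absorbance read at 630 nm.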

Row | SMILES | inhibition
1 | COc1cc(/C=C/C(=O)OCC(=O)NC2CC2)cc(OC)c1OC | 8.5% (inactive)
2 | COc1ccc(Cl)cc1NC(=O)CCS(=O)(=O)c1cc2c(cc1C)NC(=O)CO2 | -1.24% (inactive)
3 | O=C(COC(=O)c1cnc(Cl)c(Cl)c1)NCc1ccco1 | 53.3% (active)
4 | C#CCOCCOCCOCCNc1nc(N2CCN(C(=O)CCCCCCCCCCNC(=O)[C@H](CCCCN)n3cc(C)nn3)CC2)nc(N2CCN(C(=O)CCCCCCCCCCNC(=O)[C@H](CO)n3cc(CCCSC)nn3)CC2)n1 | 26.8% (inactive)
5 | C=CCC(Nc1ccccc1)c1cccc(OC)c1OC (stereo not drawn) | 0.9% (inactive)
6 | Cc1ccc(-c2noc(C3CCCN(C(=O)c4cccc(Cl)c4)C3)n2)o1 (stereo not drawn) | -1.22% (inactive)
7 | COc1cccc(CC(=O)OCC(=O)NCc2ccc3c(c2)OCO3)c1 | 64.5% (active)
8 | COC(=O)c1ccc(SCc2ccccc2)nc1 | -6.97% (inactive)
9 | O=C(C(NS(=O)(=O)c1cccc2nsnc12)c1ccccc1)N1CCN(c2ccccn2)CC1 (stereo not drawn) | -0.35% (inactive)
10 | COc1ccc(S(=O)(=O)NCCCCOc2ccc(Cl)cc2)cc1 | -3.96% (inactive)
11 | O=[N+]([O-])c1ccc(N2CCOCC2)cc1 | -2.71% (inactive)
12 | COc1ccccc1OCCNC(=O)C(CCSC)NC(=O)COc1ccccc1 (stereo not drawn) | -8.06% (inactive)
13 | C=CCn1cnc2scc(-c3ccccc3)c2c1=O | -18.1% (inactive)
14 | O=C(CSc1ncn[nH]1)NCc1ccc2c(c1)OCO2 | -1.73% (inactive)
15 | CC1(C)CC(N2CCN(C(c3ccccc3)c3ccccc3)CC2)=CC(=[N+]2CCCCC2)C1 | 98.9% (active)
16 | CC(CC(=O)Nc1ccccc1)n1ccnc1 (stereo not drawn) | -3.02% (inactive)
17 | Cc1cc(/C=C2/SC(=O)N(CC(=O)N3CCCC3)C2=O)c(C)n1C | -10.3% (inactive)
18 | CC(C)CCN1CCN=C1N(C)C | 0.8% (inactive)
19 | O=C1NC(c2ccccc2)Cc2ccncc21 (stereo not drawn) | 5.3% (inactive)
20 | Cc1ccccc1NC(=O)CSC(=O)c1ccccc1 | -4.57% (inactive)
21 | Cc1ccn2c(=O)nc(SCC(=O)NCc3ccc(F)cc3)nc2c1 | 16.3% (inactive)
22 | CCn1cc(C(=O)N2CCN(C3CCCCC3)CC2)c2cc(OC)c(OC)cc2c1=O | 0% (inactive)

Row | SMILES | inhibition
23 | CC(C)C(O)C1CCN(Cc2nc(Cc3ccccc3Cl)no2)CC1 (stereo not drawn) | -2.82% (inactive)
24 | C#CCOCCOCCOCCNc1nc(N2CCN(C(=O)Cn3cc(CCO)nn3)CC2)nc(N2CCN(C(=O)Cn3cc(CCCN=C(N)N)nn3)CC2)n1 | 4.14% (inactive)
25 | CCCOc1ccc(C(=O)C(CCC(CNCC)C(=O)c2ccc(OCCC)cc2)CNCC)cc1 (stereo not drawn) | 10.4% (inactive)
26 | COc1ccc(NC(=O)Nc2ccc3c(c2)C(=O)N([C@H](C)CO)C[C@H](C)[C@@H](CN(C)C(=O)Nc2ccc4c(c2)OCO4)O3)cc1 | 48.8% (inactive)
27 | CC[n+]1c(C)n(-c2ccccc2)c2ccc(NC(C)=O)cc21 | 59.6% (active)
28 | O=C(Nc1cccc(F)c1)[C@@H]1CCCN1 | 67.8% (active)
29 | COc1cccc2cc(-c3cc(=O)oc4cc(C)c(O)cc34)oc12 | 58.8% (active)
30 | Cc1c(CCC(=O)O)c(=O)oc2cc3occ(-c4ccccc4)c3cc12 | -18.2% (inactive)
31 | COC(=O)/C=C\C(=O)Nc1cccc([N+](=O)[O-])c1 | -2.7% (inactive)
32 | N#CCC(=O)N/N=C/c1ccc(SCC(=O)Nc2ccccc2)o1 | -8.26% (inactive)
33 | CN(C(=O)COC(=O)Cc1ccccc1[N+](=O)[O-])C1CCS(=O)(=O)C1 (stereo not drawn) | 1.98% (inactive)
34 | CCOC(=O)c1cc2occc2n1CC(=O)N1CCN(C(=O)c2ccco2)CC1 | -2.95% (inactive)
35 | O=C(c1ccc(CS(=O)(=O)c2ccccc2)o1)N1CCN(c2ccccc2)CC1 | 62.1% (active)
36 | CCc1ccc(C2C(C#N)=C(N)N(N3CCOCC3)C3=C2C(=O)CC(C)(C)C3)s1 (stereo not drawn) | 8.56% (inactive)
37 | NS(=O)(=O)c1cccc(NC(=O)CSc2nc3ccccc3n2-c2ccccc2)c1 | -22.7% (inactive)
38 | COc1ccc(Cl)cc1C=CC=NNC(=O)c1ccncc1 | 54.2% (active)
39 | O=C(CCCOc1ccccc1)NNC(=O)c1ccc(Cl)cc1 | 0.5% (inactive)
40 | Cc1ccc(CNC(=O)C2CCCN2C(=O)NCc2ccccc2)cc1 (stereo not drawn) | -7.83% (inactive)
41 | COc1ccc(CCNC(=O)COC(=O)c2cnc(Cl)c(Cl)c2)cc1 | -7.74% (inactive)
42 | COC(=O)c1cc(OC)c(OC)cc1NC(=O)C1CCCO1 (stereo not drawn) | -6.55% (inactive)
43 | C=CCc1cccc(/C=N/NC(=O)COc2ccc(-n3cnnn3)cc2)c1O | -8.78% (inactive)
